Mdm2 MdmX PPI = inhibitors of human Mdm2-MdmX association, primary screen, cell-based, luminescence, split luciferase, SaOS-2, uHTS; inhibition, % at 8 µM; SaOS-2 split-luciferase Mdm2/MdmX complementation; 330,000 compounds, 3% hits;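 active = inhibition of at least 50% at 8 µM in the primary screen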
Target sequence (O15151 whole entry, looked up): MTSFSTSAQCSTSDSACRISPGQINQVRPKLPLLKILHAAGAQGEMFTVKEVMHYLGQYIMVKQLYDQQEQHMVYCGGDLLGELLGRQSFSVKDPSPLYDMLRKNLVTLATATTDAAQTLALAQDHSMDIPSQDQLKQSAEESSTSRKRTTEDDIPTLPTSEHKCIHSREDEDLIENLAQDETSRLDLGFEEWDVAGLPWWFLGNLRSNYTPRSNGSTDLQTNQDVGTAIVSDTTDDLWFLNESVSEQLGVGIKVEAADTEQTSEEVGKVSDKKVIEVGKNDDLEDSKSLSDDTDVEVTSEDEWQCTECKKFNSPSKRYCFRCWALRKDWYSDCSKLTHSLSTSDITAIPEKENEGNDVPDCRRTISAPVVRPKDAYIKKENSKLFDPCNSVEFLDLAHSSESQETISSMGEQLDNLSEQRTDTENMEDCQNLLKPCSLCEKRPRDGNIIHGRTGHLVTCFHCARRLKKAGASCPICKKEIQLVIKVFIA
Target sequence (Q00987 whole entry, looked up): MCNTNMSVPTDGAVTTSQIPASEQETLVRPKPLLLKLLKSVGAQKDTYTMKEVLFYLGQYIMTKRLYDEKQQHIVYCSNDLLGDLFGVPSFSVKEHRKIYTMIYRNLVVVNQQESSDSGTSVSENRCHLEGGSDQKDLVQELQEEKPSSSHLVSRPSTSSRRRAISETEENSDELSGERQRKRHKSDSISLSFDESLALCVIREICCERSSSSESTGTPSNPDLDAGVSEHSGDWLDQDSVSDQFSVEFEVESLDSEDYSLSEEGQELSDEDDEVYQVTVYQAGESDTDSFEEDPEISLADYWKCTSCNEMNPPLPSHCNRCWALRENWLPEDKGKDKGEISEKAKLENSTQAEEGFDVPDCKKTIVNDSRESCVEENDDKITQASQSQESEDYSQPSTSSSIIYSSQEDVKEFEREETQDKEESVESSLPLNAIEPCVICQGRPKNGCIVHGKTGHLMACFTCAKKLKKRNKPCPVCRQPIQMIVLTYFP
T cruzi repl = inhibitors of intracellular T. cruzi growth, primary screen, luminescence, NIH3T3 host cells; T. cruzi beta-gal in NIH3T3, 90 h; AID 1885, 2009; 300,000 compounds, 1.4% hits; inhibition, % (test concentration not listed);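 active = mean inhibition across valid replicates above about 55%, limit read from the data; inconclusive = mean below that limit but half or more replicates reach it; inactive = mean below it, under half of replicates reach it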;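 note: signal also drops with host cell toxicity which is not excluded here; 0% = plate median of DMSO wells and 100% = zero luminescence signal; higher percent means less beta-gal luminescence so fewer parasites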
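System: Mouse NIH/3T3 fibroblasts infected with β-gal-expressing T. cruzi Tulahuen C4 | Quantity: NIH/3T3 cells, 5,000 per well | Reagent: 5000 reporter trypomastigotes per well | Dosing: Compound pinned at 50 nL/well, DMSO | Schedule: 3 h host attachment, then at least 90 h co-culture | Detection: GalScreen luminescence, 60 min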
Beta cell apopt = inhibitors of cytokine-induced beta cell apoptosis, primary screen, luminescence. protection from apoptosis, % (concentration not given with the values). INS-1E cytokine-induced death, ATP luminescence, 48 h; percent of positive-control rescue, neutral wells zero. 300,000 compounds, 0.8% hits;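 active = Every replicate reaches about 75%, or at least half do and their mean reaches it too, limit read from the data; inconclusive = At least half of replicates reach the limit but their mean does not; inactive = Under half of replicates reach the limit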;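 note: 0% = cytokine-treated negative control wells and 100% = positive control rescue; higher means more ATP so stronger rescue from cytokine killing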
NLRP3 yeast inh = NALP3 inflammasome inhibitors in reconstituted yeast, primary screen, luminescence, uHTS | Yeast reconstituted NLRP3/ASC/caspase-1, beta-gal luminescence, 24 h | inhibition, % at 10 µM | 330,000 compounds, 0.39% hits;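 active = inhibition of 50% or more; inactive = inhibition below 50%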;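 note: plate controls were induced DMSO wells for no effect and uninduced yeast grown without galactose for full effect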
CSC inhib = cancer stem cell viability inhibitors, primary screen, luminescence | cancer stem cell-like cells viability | inhibition, % at 7.5 µM | 300,000 compounds, 1.1% hits; in the data active = inhibition above about 75%; inconclusive = no clear call, values can overlap the other calls; tested in HMLE shEcad cells
Calb FLC = C. albicans growth inhibition with fluconazole, primary screen, CaCi-2 strain, Alamar Blue fluorescence. AID 1979, 2009. C. albicans CaCi-2 (fluconazole-resistant clinical isolate) + fluconazole, 48 h. growth inhibition, % (test concentration not listed). 300,000 compounds, 0.57% hits;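 active = growth inhibition above about 58% in most replicates, limit read from the data, passing the limit was not always enough; inconclusive = exactly half the replicates above a set limit; inactive = most replicates below a set limit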;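 note: all wells also contain fluconazole at 8 µg/ml as a sub-toxic cotreatment; 0% = median of DMSO wells and 100% = median of geldanamycin control wells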
Active calls of the source: *; u = inconclusive; x = no result given. The list is not random: actives were taken first. Their share in the collection is about 5.3%.

SMILES	Mdm2 MdmX PPI	T cruzi repl	Beta cell apopt	NLRP3 yeast inh	CSC inhib	Calb FLC
COC(=O)c1cc(N=Nc2c(C)[nH]c3ccccc23)cc(C(=O)OC)c1	21	-42	40	-6	-6	-2
CS(=O)(=O)Nc1ccccc1C(=O)Nc1cccc(Cl)c1	31	-3	31	12	76*	66
CCOc1cc(C=O)cc(N=Nc2cccc([N+](=O)[O-])c2)c1O	11	4	3	3	4	104*
COc1ccc(CCNC(=O)c2cc([N+](=O)[O-])cc([N+](=O)[O-])c2)cc1OC	x	46	1	x	1	6
O=C(C#Cc1ccccc1)Nc1ccc(F)cc1	38	-11	-1	7	-3	-10
CCOc1cc(C#N)ccc1OCC(=O)N1CCc2ccccc2C1	-10	-2	1	20	-13	-2
CN(C)CCSc1nc(-c2ccccc2)nc2c1CCC2	11	44	3	21	-4	-25
COc1ccc(Cl)cc1-c1nc(-c2ccc(NC(=O)c3ccncc3)cc2)no1	6	-4	9	3	-1	6
CCOC(=O)N1CCN(C(=O)CSCC(=O)Nc2nc(-c3ccc(-c4ccccc4)cc3)cs2)CC1	-77	21	89*	10	33	6
CC(=O)c1cccc(CN2CCCC(CCC(=O)NCc3ccccc3F)C2)c1 (configuration not stated)	-15	61*	-6	0	-5	2
CCc1ccc(-n2nnnc2SCC(=O)Nc2ccc(NC(C)=O)cc2)cc1	17	55*	x	13	-2	6
O=C(Nc1nccs1)c1sc2cc(Cl)ccc2c1Cl	-38	59*	22	8	54	u
Cc1ccc(Cl)cc1N1CCN(C(=O)CSc2nnc3n2C(C)(C)Cc2ccccc2-3)CC1	47	24	94*	16	41	18
COc1cc(/C=C2\SC(=Nc3ccccc3OC)NC2=O)ccc1O	41	-13	23	9	58	60
Cc1ccc(S(=O)(=O)N(C)c2ccc(OCC(=O)N3CCCC(C(F)(F)F)C3)cc2)cc1 (configuration not stated)	15	28	-4	13	48	6
CCCCCOc1ccc(/C(C)=N/NC2=NCCN2)cc1	10	44	4	3	1	12
O=C1C=C(Nc2ccccc2O)c2ccccc2C1=O	34	-41	113*	8	99*	-5
CC(C)(C)[C@H]1CCC(=O)N([C@H](CSc2ccccc2)Cc2ccccc2)CC1	11	43	6	14	139*	2
O=S(=O)(Nc1ccc(-c2csc(-c3ccccc3)n2)cc1)c1ccc(F)cc1	35	68*	17	22	x	-1
CC1CCN(CC(=O)Nc2ccccc2C(=O)c2ccccc2)CC1	-19	17	-5	3	2	-13
CN(C)CCCN(C(=O)c1ccco1)c1nc2ccc(Cl)cc2s1	24	50	-3	5	-6	-28
CC(C)N1CCc2c(sc(NC(=O)c3cc4cc([N+](=O)[O-])ccc4s3)c2C(N)=O)C1	38	-1	x	5	x	27
CC(=O)Oc1ccc(-c2csc(Nc3cccc(C)n3)n2)cc1	-143	43	x	36	79*	-2
C[C@]12c3[nH]c4ccc(Cl)cc4c3CCN1C(=O)[C@@H](CC(=O)NCCc1ccccn1)C[C@@H]2C(=O)N1CCCCC1	6	x	x	x	x	x
CCC(C)NC(=O)C1CCN(S(=O)(=O)c2cccc3cccnc23)CC1 (configuration not stated)	14	-11	x	3	2	-3
SMILES	Mdm2 MdmX PPI	T cruzi repl	Beta cell apopt	NLRP3 yeast inh	CSC inhib	Calb FLC
O=C(COc1ccccc1Br)NCc1ccco1	-20	-3	-4	6	-1	-3
Cc1onc(-c2ccccc2)c1C(=O)N1CCN(S(=O)(=O)c2ccc3c(c2)OCCO3)CC1	12	-7	-8	2	-2	-6
CCOC(=O)c1c(-c2ccc(C)o2)csc1NC(=O)CSc1nnnn1-c1ccccc1	17	60*	-2	30	2	31
COc1ccccc1OCCCC(=O)Nc1ccc(N2CCOCC2)cc1	-5	3	0	13	x	-6
CC(=O)c1ccc(CCCC(=O)O)cc1	14	-3	0	-2	-5	-1
O=S(=O)(Nc1ccc(F)cc1)c1ccc(S(=O)(=O)N2CCOCC2)cc1	11	x	-3	12	-7	x
O=c1cc(N2CCCCC2)c(-c2ccccc2)nn1Cc1ccc(F)cc1	16	55*	0	7	40	4
Brc1cccc(-c2nc3cccnc3nc2-c2cccc(Br)c2)c1	13	49	10	9	26	-2
CCN(CC)c1ccc(NC(=O)COC(=O)/C=C/c2nc3ccccc3s2)cc1	-7	5	-2	6	-12	0
O=C(COc1ccccc1)NC(=S)Nc1ccc2c(c1)Cc1ccccc1-2	23	61*	-2	10	x	0
Cc1cc(C)cc(NC(=O)CSc2nc3c(oc4ccccc43)c(=O)n2-c2ccccc2)c1	17	55*	-1	18	6	25
Cc1ccc(CNC(=O)CCC2CCCN(Cc3c(C)nn(C(C)C)c3C)C2)o1 (configuration not stated)	10	67*	-6	-6	-7	0
CN1/C(=C\C(=O)c2cncc(Br)c2)C(C)(C)c2ccccc21	28	44	101*	14	0	16
CC1(CCc2ccccc2)NC(=O)N(CC(=O)Nc2ccc3c(c2)OCCO3)C1=O (configuration not stated)	-9	11	-5	14	-4	110*
O=C(c1cccc(N2CCNC2=O)c1)N1CCCC(Nc2cccc(F)c2)C1 (configuration not stated)	24	-18	-4	22	-5	0
COc1ccccc1-c1cc2nc(C)c(CCC(=O)NCc3ccc(F)cc3)c(C)n2n1	-3	61*	0	9	3	-4
C=CCn1cc(/C=N/Nc2nc3ccccc3[nH]2)c2ccccc21	37	15	109*	16	92*	-38
OCCN1CCN(c2ncnc3c2sc2nc(N4CCOCC4)c4c(c23)CCC4)CC1	30	60*	7	32	43	5
Cc1ccccc1NC(=O)/C=C/c1cccs1	-39	-25	4	8	-11	-8
CCCNC(=O)c1ccc(N2CCC3(CC2)CC(c2ccccc2)=NO3)c(NC(=O)c2ccc(Br)cc2)c1	10	21	4	18	-6	19

Bioassay records deposited in PubChem by several laboratories.
